According to ChEMBL document CHEMBL1126581 (J Med Chem, 1993):
Where a SMILES comes first, the peptide text is derived from it. [ ]: non-standard residue; d: D form. The star is where a group is joined. dHpg = N[C@@H](C(=O)O)c1ccc(O)cc1; dChg = N[C@@H](C(=O)O)C1CCCCC1; dPhg = N[C@@H](C(=O)O)c1ccccc1; Boc = CC(C)(C)OC(=O)*

Key:
Plasminogen = Plasminogen (Homo sapiens, UniProt P00747); assay: Inhibitory activity against plasmin
[1] = Selectivity was expressed as the ratio is IC 50 of plasmin / thrombin
In short: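 Ratio of plasmin IC50 to thrombin IC50. Amidolytic assays at 25 °C in 0.1 M Tris-HCl (pH 7.4):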

[2] = Selectivity was expressed as the ratio is IC 50 of t-PA / thrombin
In short: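 Ratio of t-PA IC50 to thrombin IC50. Amidolytic assays in 0.1 M Tris-HCl (pH 7.4) at 25 °C: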

Serine protease 1 = Serine protease 1 (Homo sapiens, UniProt P07477); assay: Inhibitory activity against trypsin
Serine protease 1, sequence (P07477 whole entry): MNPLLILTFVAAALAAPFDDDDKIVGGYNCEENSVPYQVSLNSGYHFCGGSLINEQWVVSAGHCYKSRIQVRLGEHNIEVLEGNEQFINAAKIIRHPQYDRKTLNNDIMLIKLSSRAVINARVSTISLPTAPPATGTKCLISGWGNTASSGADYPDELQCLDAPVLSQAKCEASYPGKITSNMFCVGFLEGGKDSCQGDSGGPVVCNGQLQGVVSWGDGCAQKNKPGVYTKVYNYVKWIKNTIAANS
In short: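 Trypsin 93 ng/mL hydrolysing Bz-Phe-Val-Arg-pNA 0.125 mg/mL, 0.1 M Tris-HCl pH 7.4, 25 °C. […] Varying peptide concentrations, 5-min preincubation. IC50 is the concentration producing 50% inhibition of activity against a blank control.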

Prothrombin (Bos taurus) = Prothrombin (Bos taurus) (UniProt P00735); assay: Inhibitory activity against thrombin
[3] = target: Coagulation factor X (Bos taurus) (UniProt P00743); assay: Inhibitory activity against factor Xa
Coagulation factor X (Bos taurus), sequence (P00743 whole entry, looked up): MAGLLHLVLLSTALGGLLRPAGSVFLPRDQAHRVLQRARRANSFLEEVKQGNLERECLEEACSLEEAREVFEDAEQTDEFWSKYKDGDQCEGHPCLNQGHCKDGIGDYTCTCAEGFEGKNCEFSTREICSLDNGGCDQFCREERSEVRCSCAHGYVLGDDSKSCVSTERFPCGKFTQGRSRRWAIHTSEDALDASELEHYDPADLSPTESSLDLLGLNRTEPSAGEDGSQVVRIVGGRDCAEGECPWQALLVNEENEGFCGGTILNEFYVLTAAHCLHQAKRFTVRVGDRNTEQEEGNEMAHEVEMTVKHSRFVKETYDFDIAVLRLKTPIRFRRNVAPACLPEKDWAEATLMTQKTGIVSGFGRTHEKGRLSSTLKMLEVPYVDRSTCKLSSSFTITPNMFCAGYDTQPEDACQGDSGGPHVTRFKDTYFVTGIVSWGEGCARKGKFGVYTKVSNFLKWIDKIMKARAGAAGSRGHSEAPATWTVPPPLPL

Plasminogen, sequence (P00747 97-580 limits assumed): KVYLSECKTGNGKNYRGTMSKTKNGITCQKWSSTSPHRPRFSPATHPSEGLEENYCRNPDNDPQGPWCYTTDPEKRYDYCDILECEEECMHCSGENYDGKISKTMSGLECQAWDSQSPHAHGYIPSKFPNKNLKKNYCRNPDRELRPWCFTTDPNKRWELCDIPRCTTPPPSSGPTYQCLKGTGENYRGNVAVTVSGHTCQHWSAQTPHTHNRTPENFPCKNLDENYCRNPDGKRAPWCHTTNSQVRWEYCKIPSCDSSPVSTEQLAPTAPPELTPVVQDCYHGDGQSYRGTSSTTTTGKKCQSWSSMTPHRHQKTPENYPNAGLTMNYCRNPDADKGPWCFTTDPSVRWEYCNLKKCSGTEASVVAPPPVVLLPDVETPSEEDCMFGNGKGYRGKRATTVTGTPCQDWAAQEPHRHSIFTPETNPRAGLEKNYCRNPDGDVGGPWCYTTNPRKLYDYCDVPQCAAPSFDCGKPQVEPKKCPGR
Plasminogen, sequence (P00747 581-810 limits assumed): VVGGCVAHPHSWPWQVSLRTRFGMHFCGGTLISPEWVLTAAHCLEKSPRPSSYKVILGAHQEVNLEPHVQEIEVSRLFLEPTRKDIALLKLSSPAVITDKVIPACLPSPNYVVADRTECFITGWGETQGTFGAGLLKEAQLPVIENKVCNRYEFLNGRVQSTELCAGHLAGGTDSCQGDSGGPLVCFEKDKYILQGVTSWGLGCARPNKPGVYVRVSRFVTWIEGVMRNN

| IC50 (Plasminogen) [nM] | Selectivity ratio [1] | Selectivity ratio [2] | IC50 (Serine protease 1) [nM] | IC50 (Prothrombin (Bos taurus)) [nM] | IC50 [3] [nM] | Structure (SMILES) |
| --- | --- | --- | --- | --- | --- | --- |
| 190 | 4 | 20 | 14 | 45 | 1600 | CC(C)(C)OC(=O)N[C@H](Cc1ccccc1)C(=O)N1CCC[C@H]1C(=O)N[C@H](C=O)CCCN=C(N)N |
| 55 | 3 | 670 | 9 | 18 | 50 | CC(C)(C)OC(=O)N[C@@H](C(=O)N1CCC[C@H]1C(=O)NC(C=O)CCCN=C(N)N)c1ccc2ccccc2c1 (some centres not stated) |
| 490 |  |  | 18 | 18 | 2200 | CN[C@@H](C(=O)N1CCC[C@H]1C(=O)N[C@H](C=O)CCCNC(=N)N)c1ccccc1 |
| 15000 | 60 | 3400 |  | 250 | 27000 | CO[C@H](C(=O)N1CCC[C@H]1C(=O)NC(C=O)CCCN=C(N)N)c1ccccc1 (some centres not stated) |
|  | 190 | > 100 |  |  |  | C[C@H](C(=O)N1CCC[C@H]1C(=O)NC(C=O)CCCN=C(N)N)c1ccccc1 (some centres not stated) |
|  | 160 | > 800 |  |  |  | CC[C@H](C(=O)N1CCC[C@H]1C(=O)NC(C=O)CCCN=C(N)N)c1ccccc1 (some centres not stated) |
| 910 | 50 | 2200 | 19 | 18 | 1600 | NC(N)=NCCC[C@@H](C=O)NC(=O)[C@@H]1CCCN1C(=O)[C@H](N)c1ccccc1 (H-[dPhg]-Pro-Arg-aldehyde) |
| 180 |  |  | 29 | 55 | 210 | CC(C)(C)OC(=O)N[C@H](C(=O)N1CCC[C@H]1C(=O)NC(C=O)CCCNC(=N)N)c1cccc2ccccc12 (some centres not stated) |
| 41000 | 8 |  | 890 | 5100 | 81000 | C[C@@H](C(=O)N1CCC[C@H]1C(=O)NC(C=O)CCCN=C(N)N)c1ccccc1 (some centres not stated) |
| 21000 |  |  | 350 | 130 | 33000 | CC[C@H](C(=O)N1CCC[C@H]1C(=O)NC(C=O)CCCNC(=N)N)c1ccccc1 (some centres not stated) |
|  | 30 | 870 |  |  |  | CC(C)(C)OC(=O)N[C@@H](C(=O)N1CCC[C@H]1C(=O)NC(C=O)CCCN=C(N)N)c1cccc2ccccc12 (some centres not stated) |
| 130 | 5 | 560 | 19 | 27 | 1400 | CC(C)(C)OC(=O)NC(C(=O)N1CCC[C@H]1C(=O)NC(C=O)CCCN=C(N)N)c1cccc(C(F)(F)F)c1 (some centres not stated) |
|  | 6 | 1100 |  |  |  | CC(C)(C)OC(=O)NC(C(=O)N1CCC[C@H]1C(=O)NC(C=O)CCCN=C(N)N)c1ccc(Cl)c(Cl)c1 (some centres not stated) |
| 18000 |  |  | 180 | 94 | 31000 | C[C@H](C(=O)N1CCC[C@H]1C(=O)NC(C=O)CCCNC(=N)N)c1ccccc1 (some centres not stated) |
| 81 | 7 | 190 | 13 | 12 | 81 | CC(C)(C)OC(=O)N[C@@H](C(=O)N1CCC[C@H]1C(=O)N[C@H](C=O)CCCN=C(N)N)C1CCCCC1 (Boc-[dChg]-Pro-Arg-aldehyde) |
|  | 30 | 2300 |  |  |  | CN[C@@H](C(=O)N1CCC[C@H]1C(=O)N[C@H](C=O)CCCN=C(N)N)c1ccccc1 |
|  | 3 |  |  |  |  | CC(C)(C)OC(=O)N[C@H](C(=O)N1CCC[C@H]1C(=O)NC(C=O)CCCN=C(N)N)c1cccc2ccccc12 (some centres not stated) |
| 150 | 2 | 180 | 13 | 73 | 190 | CC(C)(C)OC(=O)N[C@@H](C(=O)N1CCC[C@H]1C(=O)N[C@H](C=O)CCCN=C(N)N)c1ccsc1 |
| 620 |  |  | 14 | 23 | 1400 | CC(C)(C)OC(=O)N[C@@H](C(=O)N1CCC[C@H]1C(=O)NC(C=O)CCCNC(=N)N)c1cccc2ccccc12 (some centres not stated) |
| 98 | 6 | 540 | 9.8 | 16 | 260 | CC(C)(C)OC(=O)N[C@@H](C(=O)N1CCC[C@H]1C(=O)N[C@H](C=O)CCCN=C(N)N)c1ccccc1 (Boc-[dPhg]-Pro-Arg-aldehyde) |
| 180 |  |  | 15 | 28 | 69 | CC(C)(C)OC(=O)NC(C(=O)N1CCC[C@H]1C(=O)NC(C=O)CCCNC(=N)N)c1ccc(Cl)c(Cl)c1 (some centres not stated) |

| Structure (SMILES) | IC50 (Plasminogen) [nM] | Selectivity ratio [1] | Selectivity ratio [2] | IC50 (Serine protease 1) [nM] | IC50 (Prothrombin (Bos taurus)) [nM] | IC50 [3] [nM] |
| --- | --- | --- | --- | --- | --- | --- |
| CC(C)(C)OC(=O)N[C@H](C(=O)N1CCC[C@H]1C(=O)N[C@H](C=O)CCCN=C(N)N)c1ccc(F)cc1 | 770 | 9 | 1100 | 24 | 85 | 6700 |
| N=C(N)NCCC[C@@H](C=O)NC(=O)[C@@H]1CCCN1C(=O)[C@H]1Cc2ccccc2CN1 |  |  |  | 19 | 25 | 4100 |
| N=C(N)NCCC[C@@H](C=O)NC(=O)[C@@H]1CCCN1C(=O)C1CCc2ccccc2N1 (some centres not stated) | 15000 | 5 | 210 | 570 | 3100 | 12000 |
| CC(C)(C)OC(=O)N[C@@H](C(=O)N1CCC[C@H]1C(=O)N[C@H](C=O)CCCN=C(N)N)c1ccc(O)cc1 (Boc-[dHpg]-Pro-Arg-aldehyde) | 94 | 1 | 180 | 17 | 89 | 200 |
| CC(C)(C)OC(=O)N[C@@H](C(=O)N1CCC[C@H]1C(=O)N[C@H](C=O)CCCN=C(N)N)c1ccc(F)cc1 | 85 | 4 | 600 | 19 | 30 | 1600 |
| N=C(N)NCCC[C@@H](C=O)NC(=O)[C@@H]1CCCN1C(=O)[C@@H]1NCCc2ccccc21 | 1500 |  |  | 23 | 19 |  |
